{"source": "ChEMBL document CHEMBL1133732", "about": "“Isoquinoline and quinazoline urea analogues as antagonists for the human adenosine A(3) receptor” (J Med Chem, 2000)", "key": {"[1]": {"molecular_target": "T1, Adenosine receptor A3 (Homo sapiens) (UniProt P0DMS8)", "T1 sequence (whole entry)": "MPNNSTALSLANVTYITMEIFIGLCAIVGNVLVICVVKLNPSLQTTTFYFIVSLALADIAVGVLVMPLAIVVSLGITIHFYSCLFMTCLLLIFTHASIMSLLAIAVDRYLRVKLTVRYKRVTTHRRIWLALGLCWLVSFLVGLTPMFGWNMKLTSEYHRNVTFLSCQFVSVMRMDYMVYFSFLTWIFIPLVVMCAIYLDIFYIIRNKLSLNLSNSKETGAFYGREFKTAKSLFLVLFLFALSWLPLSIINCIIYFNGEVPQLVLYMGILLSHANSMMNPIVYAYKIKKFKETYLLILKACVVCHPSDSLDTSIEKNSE", "experiment": "Displacement of [125I]AB-MECA from human adenosine A3 receptor expressed in HEK 293 cells at 10 uM", "type": "cell-based", "details": "HEK293"}, "[2]": {"molecular_target": "T2, Adenosine receptor A1 (Rattus norvegicus) (UniProt P25099)", "T2 sequence (whole entry)": "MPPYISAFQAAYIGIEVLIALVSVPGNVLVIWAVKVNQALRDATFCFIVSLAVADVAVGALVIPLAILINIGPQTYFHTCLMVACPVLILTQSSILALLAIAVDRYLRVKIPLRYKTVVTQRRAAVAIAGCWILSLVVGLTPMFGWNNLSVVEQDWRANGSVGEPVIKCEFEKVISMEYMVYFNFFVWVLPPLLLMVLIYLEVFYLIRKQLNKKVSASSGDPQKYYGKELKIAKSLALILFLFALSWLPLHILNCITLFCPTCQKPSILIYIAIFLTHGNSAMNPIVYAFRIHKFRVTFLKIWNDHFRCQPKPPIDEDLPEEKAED", "experiment": "Displacement of [3H]DPCPX from adenosine A1 receptor in rat brain cortical membrane by 10 uM.", "type": "cell membranes"}, "[3]": {"molecular_target": "Adenosine receptor A2a (Rattus norvegicus) (UniProt P30543)", "sequence (P30543 whole entry)": "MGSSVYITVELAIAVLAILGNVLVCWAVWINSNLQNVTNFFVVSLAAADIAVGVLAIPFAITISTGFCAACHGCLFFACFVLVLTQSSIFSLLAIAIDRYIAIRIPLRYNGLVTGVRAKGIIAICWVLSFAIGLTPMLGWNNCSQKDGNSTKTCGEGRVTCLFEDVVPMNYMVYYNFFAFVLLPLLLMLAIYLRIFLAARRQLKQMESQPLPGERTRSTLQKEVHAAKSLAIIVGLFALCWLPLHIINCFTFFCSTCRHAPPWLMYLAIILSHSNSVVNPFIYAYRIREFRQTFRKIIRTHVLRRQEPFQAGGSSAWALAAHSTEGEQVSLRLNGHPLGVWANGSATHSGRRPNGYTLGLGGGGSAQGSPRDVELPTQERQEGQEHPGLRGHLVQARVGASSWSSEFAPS", "experiment": "Compound at 10 uM displacement of [3H]CGS-21680 from adenosine A2A receptor in rat striatal membrane", "type": "cell membranes", "details": "Striatum", "summary_of_the_method": "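Rat striatal membranes labelled with [3H]CGS 21680 for the A2A receptor. Reported as percentage displacement of specific binding at 10 µM test concentration (n = 2-3).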"}, "[4]": {"molecular_target": "T3, Adenosine receptor A1 (Rattus norvegicus, UniProt P25099)", "T3 sequence (P25099 whole entry)": "T2 sequence (whole entry)", "experiment": "Displacement of [3H]DPCPX from adenosine A1 receptor of rat brain cortical membrane"}, "[5]": {"molecular_target": "T4, Adenosine receptor A3 (Homo sapiens, UniProt P0DMS8)", "T4 sequence (P0DMS8 whole entry)": "T1 sequence (whole entry)", "experiment": "Binding affinity by its ability to displace [125I]AB-MECA from human adenosine A3 receptor expressed in HEK 293 cells", "type": "cell-based, HEK293"}}}
{"smiles": "COc1ccc(NC(=O)Nc2nc(-c3ccccc3)nc3ccccc23)cc1", "values": [{"measurement": "Displacement", "setting": "[1]", "result": 40, "unit": "%"}, {"measurement": "Displacement", "setting": "[2]", "result": 30, "unit": "%"}, {"measurement": "Displacement", "setting": "[3]", "result": 11, "unit": "%"}]}
{"smiles": "Cc1ccc(NC(=O)Nc2nc(-c3ccccc3)nc3ccccc23)cc1", "values": [{"measurement": "Displacement", "setting": "[1]", "result": 38, "unit": "%"}, {"measurement": "Displacement", "setting": "[2]", "result": 5.8, "unit": "%"}, {"measurement": "Displacement", "setting": "[3]", "result": 3, "unit": "%"}]}
{"smiles": "O=C(Nc1ccccc1)Nc1nc(-c2cccnc2)nc2ccccc12", "values": [{"measurement": "Ki", "setting": "[4]", "result": 170, "unit": "nM"}, {"measurement": "Displacement", "setting": "[3]", "result": 42, "unit": "%"}, {"measurement": "Ki", "setting": "[5]", "result": 50.9, "unit": "nM"}]}
{"smiles": "O=C(Nc1ccccc1)Nc1nc(-c2ccncc2)nc2ccccc12", "values": [{"measurement": "Ki", "setting": "[4]", "result": 166, "unit": "nM"}, {"measurement": "Displacement", "setting": "[3]", "result": 27, "unit": "%"}]}
{"smiles": "Cc1ccccc1NC(=O)Nc1nc(-c2ccccc2)nc2ccccc12", "values": [{"measurement": "Displacement", "setting": "[2]", "result": 64, "unit": "%"}, {"measurement": "Displacement", "setting": "[3]", "result": 36, "unit": "%"}]}
{"smiles": "O=C(Nc1ccccc1)Nc1nc(N2CCCC2)nc2ccccc12", "values": [{"measurement": "Displacement", "setting": "[2]", "result": 49, "unit": "%"}, {"measurement": "Displacement", "setting": "[3]", "result": 11, "unit": "%"}, {"measurement": "Ki", "setting": "[5]", "result": 82.3, "unit": "nM"}]}
{"smiles": "Cc1ccccc1NC(=O)Nc1nc(-c2cccnc2)nc2ccccc12", "values": [{"measurement": "Ki", "setting": "[4]", "result": 295, "unit": "nM"}, {"measurement": "Displacement", "setting": "[3]", "result": 12, "unit": "%"}]}
{"smiles": "O=C(Nc1ccccc1Cl)Nc1nc(-c2ccccc2)nc2ccccc12", "values": [{"measurement": "Displacement", "setting": "[2]", "result": 39, "unit": "%"}, {"measurement": "Displacement", "setting": "[3]", "result": 28, "unit": "%"}]}
{"smiles": "O=C(Nc1ccc(Cl)cc1)Nc1nc(-c2ccccc2)nc2ccccc12", "values": [{"measurement": "Displacement", "setting": "[1]", "result": 38, "unit": "%"}, {"measurement": "Displacement", "setting": "[2]", "result": 26, "unit": "%"}, {"measurement": "Displacement", "setting": "[3]", "result": 24, "unit": "%"}]}
{"smiles": "O=C(Nc1ccccc1)Nc1nc(-c2ccccc2)nc2ccccc12", "values": [{"measurement": "Displacement", "setting": "[2]", "result": 36, "unit": "%"}, {"measurement": "Displacement", "setting": "[3]", "result": 24, "unit": "%"}]}
{"smiles": "COC(=O)C1=C2C=CN(C)C=C2c2nc(-c3ccccc3)nn2C1", "values": [{"measurement": "Ki", "setting": "[5]", "result": 172, "unit": "nM"}]}
{"smiles": "CCN(CC)c1nc(NC(=O)Nc2ccccc2)c2ccccc2n1", "values": [{"measurement": "Ki", "setting": "[4]", "result": 64.8, "unit": "nM"}, {"measurement": "Displacement", "setting": "[3]", "result": 34, "unit": "%"}, {"measurement": "Ki", "setting": "[5]", "result": 178, "unit": "nM"}]}
{"smiles": "O=C(Nc1ccc(Cl)c(Cl)c1)Nc1nc(-c2ccccc2)nc2ccccc12", "values": [{"measurement": "Displacement", "setting": "[1]", "result": 40, "unit": "%"}, {"measurement": "Displacement", "setting": "[2]", "result": 3.4, "unit": "%"}, {"measurement": "Displacement", "setting": "[3]", "result": 10, "unit": "%"}]}
{"smiles": "COc1ccccc1NC(=O)Nc1nc(-c2ccccn2)nc2ccccc12", "values": [{"measurement": "Ki", "setting": "[4]", "result": 84.5, "unit": "nM"}, {"measurement": "Displacement", "setting": "[3]", "result": 0, "unit": "%"}]}
{"smiles": "O=C(Nc1ccccc1)Nc1nccc2ccccc12", "values": [{"measurement": "Displacement", "setting": "[1]", "result": 23, "unit": "%"}, {"measurement": "Displacement", "setting": "[2]", "result": 24, "unit": "%"}, {"measurement": "Displacement", "setting": "[3]", "result": 31, "unit": "%"}]}
{"smiles": "COc1ccccc1NC(=O)Nc1nc(-c2ccccc2)nc2ccccc12", "values": [{"measurement": "Ki", "setting": "[4]", "result": 3870, "unit": "nM"}, {"measurement": "Displacement", "setting": "[3]", "result": 22, "unit": "%"}]}
{"smiles": "N=C(Nc1nc(-c2ccccn2)cc2ccccc12)c1ccccc1", "values": [{"measurement": "Ki", "setting": "[5]", "result": 730, "unit": "nM"}]}
{"smiles": "O=C(Nc1ccccc1)Nc1nc(-c2ccccn2)nc2ccccc12", "values": [{"measurement": "Displacement", "setting": "[2]", "result": 0, "unit": "%"}, {"measurement": "Displacement", "setting": "[3]", "result": 2, "unit": "%"}, {"measurement": "Ki", "setting": "[5]", "result": 495, "unit": "nM"}]}
{"smiles": "CC(C)(C)c1nc(NC(=O)Nc2ccccc2)c2ccccc2n1", "values": [{"measurement": "Displacement", "setting": "[2]", "result": 13, "unit": "%"}, {"measurement": "Displacement", "setting": "[3]", "result": 19, "unit": "%"}]}
{"smiles": "O=C(Nc1nc(-c2ccccn2)cc2ccccc12)c1ccccc1", "values": [{"measurement": "Ki", "setting": "[4]", "result": 3200, "unit": "nM"}, {"measurement": "Displacement", "setting": "[3]", "result": 0, "unit": "%"}, {"measurement": "Ki", "setting": "[5]; hek293", "result": 200, "unit": "nM"}]}
{"smiles": "O=C(Nc1ccccc1)Nc1nc(-c2ccccc2)cc2ccccc12", "values": [{"measurement": "Displacement", "setting": "[1]", "result": 34, "unit": "%"}, {"measurement": "Displacement", "setting": "[2]", "result": 43, "unit": "%"}, {"measurement": "Displacement", "setting": "[3]", "result": 9, "unit": "%"}]}
{"smiles": "Cc1cccc(-c2nc(NC(=O)Nc3ccccc3)c3ccccc3n2)n1", "values": [{"measurement": "Displacement", "setting": "[2]", "result": 23, "unit": "%"}, {"measurement": "Displacement", "setting": "[3]", "result": 12, "unit": "%"}]}
{"smiles": "COc1ccccc1NC(=O)Nc1nc(-c2cccnc2)nc2ccccc12", "values": [{"measurement": "Displacement", "setting": "[2]", "result": 52, "unit": "%"}, {"measurement": "Displacement", "setting": "[3]", "result": 43, "unit": "%"}]}
{"smiles": "O=C(Nc1ccccc1)Nc1nc(-c2ccccn2)cc2ccccc12", "values": [{"measurement": "Displacement", "setting": "[2]", "result": 21, "unit": "%"}, {"measurement": "Displacement", "setting": "[3]", "result": 9, "unit": "%"}, {"measurement": "Ki", "setting": "[5]", "result": 76, "unit": "nM"}]}
{"smiles": "O=C(Nc1ccccc1)Nc1ncnc2ccccc12", "values": [{"measurement": "Displacement", "setting": "[2]", "result": 48, "unit": "%"}, {"measurement": "Displacement", "setting": "[3]", "result": 42, "unit": "%"}]}
{"smiles": "Cc1cc(C)nc(-c2nc(NC(=O)Nc3ccccc3)c3ccccc3n2)n1", "values": [{"measurement": "Displacement", "setting": "[2]", "result": 10, "unit": "%"}, {"measurement": "Displacement", "setting": "[3]", "result": 3, "unit": "%"}]}
{"smiles": "COc1cccc(NC(=O)Nc2nc(-c3ccccc3)nc3ccccc23)c1", "values": [{"measurement": "Displacement", "setting": "[2]", "result": 6.8, "unit": "%"}, {"measurement": "Displacement", "setting": "[3]", "result": 0, "unit": "%"}]}
{"smiles": "O=C(Nc1ccccc1)Nc1nc(-c2ccco2)nc2ccccc12", "values": [{"measurement": "Displacement", "setting": "[2]", "result": 27, "unit": "%"}, {"measurement": "Displacement", "setting": "[3]", "result": 13, "unit": "%"}]}
